From PubChem BioAssay
Runt-SMMHC FRET: Runt domain-CBFb-SMMHC interaction inhibition; Cerulean-Runt/Venus-CBFb-SMMHC FRET ratio 530/480, 1 h; inhibition, % at 20 µM; 220,000 compounds, 0.74% hits;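 active = mean inhibition across duplicate retests at 20 µM reaching about 50%, limit read from the data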;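 note: inhibitors lower the FRET ratio by blocking Runt binding to CBFb-SMMHC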
IMP-1 inh-1: inhibitors of Pseudomonas aeruginosa IMP-1 metallo-beta-lactamase. purified IMP-1, nitrocefin hydrolysis, epi-absorbance fluorescence. inhibition, % at 5.6 µM. AID 1556. 290,000 compounds, 0.45% hits;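 active = inhibition above the mean plus 3 SD of all compounds in the same screening run, cut at about 4.5% in these data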
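Material – recombinant IMP-1 enzyme, purified · Amount – IMP-1 0.2 nM before substrate addition · Medium – HEPES buffer pH 7.1 with ZnSO4 and Brij 35 · Timing – 25 °C, 15 min preincubation, 25 min reaction · Measured by – plate fluorescence quenching by hydrolysis product, ex 480/em 530 nm · Read-out – percent enzyme inhibition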
VIM-2 inhibitor: inhibitors of Pseudomonas aeruginosa VIM-2 metallo-beta-lactamase; purified VIM-2, nitrocefin hydrolysis, epi-absorbance fluorescence; inhibition, % at 5.6 µM; 290,000 compounds, 0.89% hits;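 active = inhibition above the mean of all tested compounds plus 3 SD, cutoff set per screening run, cut at about 7.5% in these data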;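 note: red hydrolysis product quenches plate fluorescence so inhibitors raise well fluorescence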
RanGTP-Imp inh: disruptors of Ran-importin-beta complex formation – biochemical, FRET, CFP-Ran, YFP-importin-beta, homogeneous, primary screen; 300,000 compounds, 1.1% hits; inhibition, % (no concentration beside the values); cell-free CFP-Ran/YFP-importin-beta FRET ratio; AID 2216;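 active = more than half of the replicate wells show a fall in the fluorescence ratio signal beyond about 16%, limit read from the data, passing the limit was not always enough; inconclusive = exactly half of the replicate wells pass the set limit; inactive = fewer than half of replicates pass the limit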
Runt-CBFb FRET: inhibitors of human RUNX1 Runt domain binding to CBFb | Q01196+Q13951 | Cerulean-Runt/Venus-CBFb FRET ratio 530/480, 1 h | inhibition, % at 20 µM | 220,000 compounds, 0.46% hits;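 active = inhibition over about 50% at 20 µM in the single-dose screen, limit read from the data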
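Reagent – Venus-CBFb binding partner, 100 nM · Assay system – Cerulean-tagged RUNX1 Runt domain (FRET donor) fusion protein · Input – 100 nM per protein · Incubation – two 1 h room-temperature incubations shielded from light · Measured by – FRET fluorescence · Medium – Tris buffer pH 7.5 with salts and BSA · Benchmarks – unlabeled CBFb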
IMP-1 inh-2: selectivity counter-screen for VIM-2 inhibitors: IMP-1 metallo-beta-lactamase inhibitors | inhibition, % at 5.6 µM | 1,300 tested, under 10 active | shares compounds with VIM-2 inhibitor | purified IMP-1, nitrocefin hydrolysis, epi-absorbance fluorescence; call rule not given here
VIM-2 FRET inh: VIM-2 FRET inhibition, artifact counter-screen. purified VIM-2, CCF2 FRET substrate hydrolysis. shares compounds with VIM-2 inhibitor. inhibition, % at 5.6 µM. 1,300 compounds, 23% hits;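 active = inhibition above the mean of all tested compounds plus 3 SD, cut at about 19% in these data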
TEM-1 inh: TEM-1 inhibition, counter-screen for VIM-2 inhibitors. shares compounds with VIM-2 inhibitor. Purified TEM-1, nitrocefin hydrolysis, epi-absorbance fluorescence. inhibition, % at 5.6 µM. 1,300 compounds, 3% hits;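 active = inhibition above that campaign's mean inhibition plus 3 SD, cut at about 0.46% in these data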
Target sequence (P62593 whole entry, looked up): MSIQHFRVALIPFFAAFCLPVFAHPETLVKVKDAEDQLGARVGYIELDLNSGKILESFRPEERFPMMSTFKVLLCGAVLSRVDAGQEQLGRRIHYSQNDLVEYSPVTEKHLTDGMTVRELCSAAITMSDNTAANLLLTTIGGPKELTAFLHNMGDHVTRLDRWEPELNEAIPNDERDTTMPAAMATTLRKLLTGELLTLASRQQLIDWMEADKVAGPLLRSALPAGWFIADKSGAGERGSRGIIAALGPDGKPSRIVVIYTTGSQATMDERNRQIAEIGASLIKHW
VIM-2 confirm 2: confirmation of P. aeruginosa VIM-2 metallo-beta-lactamase inhibitors; shares compounds with VIM-2 inhibitor; purified VIM-2, nitrocefin hydrolysis, epi-absorbance; 1,300 compounds, 96% hits; inhibition, % at 5.6 µM;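 active = inhibition of the VIM-2 beta-lactamase enzyme above about 11% from the earlier first-round screen, limit read from the data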
A number is an active result; n = inactive; u = inconclusive; x = no result given. Rows were chosen to be rich in hits. Some 2.6% of all compounds tested hit in one or more screens of this group.

SMILES | Runt-SMMHC FRET | IMP-1 inh-1 | VIM-2 inhibitor | RanGTP-Imp inh | Runt-CBFb FRET | IMP-1 inh-2 | VIM-2 FRET inh | TEM-1 inh | VIM-2 confirm 2
COc1ccc(C2=Nn3c(nnc3-c3ccncc3)SC2)cc1 | n | n | 21 | n | n | n | n | n | 42
CCOC(=O)c1cc(-c2ccncc2)nc2c1c(C)nn2-c1ccccn1 | x | n | 42.4 | n | x | n | n | n | 57.6
Cc1cc(NCC2CCCO2)n2c(nc3ccccc32)c1C#N (stereo not given) | n | n | 13 | n | n | n | n | n | 38
CC(Oc1cc2oc(=O)c3c(c2cc1Cl)CCC3)C(=O)NCCCn1ccnc1 (stereo not given) | x | n | 27.9 | n | x | n | n | 2.3 | 40.4
CC(O)CNc1nc(NCc2ccccc2)c2cnn(C)c2n1 (stereo not given) | x | n | n | n | x | x | x | x | x
COc1ccc(C#Cc2ccc3c(c2)c(=O)c2ccccc2n3C)cc1 | x | n | 15 | 84 | x | n | n | n | 14
Cc1ccc(C(=O)Nc2cccc3ccccc23)cc1 | x | n | n | n | x | x | x | x | x
CCN1CCN(CC(=O)n2c3c(c4ccccc42)CC(C)CC3)CC1 (stereo not given) | n | n | 19 | n | n | n | 28 | n | 29
COC(=O)CCc1c(C)[nH]c(C(=O)OCc2ccccc2)c1C | n | n | n | n | n | x | x | x | x
Cc1cc(C(=O)OCC(=O)NC(=O)c2cccn2C)c2ccccc2n1 | n | n | 12.2 | n | n | n | 46.0 | n | 32.6
CCn1c2ccc(C)cc2c2nnc(SCCN3CCCCC3)nc21 | x | n | 26 | n | x | n | n | n | 35
O=C(NC(C1CC1)C1CC1)C1CCC(=O)N(CCCN2CCCC2=O)C1 (stereo not given) | x | n | n | n | x | x | x | x | x
COCC(=O)Nc1nnc(SCC(=O)NCc2cccs2)s1 | n | n | 22 | n | n | n | 53 | n | 38
O=Nc1c2nc3ccccc3n(O)c-2c2ccccc12 | n | n | 16 | n | n | n | n | n | 27
CCOC(=O)c1ccc2ncc(C(=O)OCC)c(NCCCN3CCOCC3)c2c1 | n | n | 26 | n | n | n | n | n | 53
O=C(Cc1ccccc1)Nc1ccccc1C(=O)Nc1ccccc1 | n | n | n | n | n | x | x | x | x
COc1cccc(-c2coc3c(C)c4oc(=O)c(CCC(=O)O)c(C)c4cc23)c1 | x | n | 15 | n | x | n | n | n | 22
Cc1cccnc1CN1CCN(C(=O)c2cc(COc3ccc4ncccc4c3)on2)CC1 | n | n | 48 | n | n | n | n | n | 64
COc1cccc(/C=C2/Sc3ccc(C(=O)NCCCN4CCCC4)cc3NC2=O)c1 | x | n | 16.1 | n | x | n | 43.1 | n | 28.4
CCOc1ccc(OCC(=O)N(CCC2=CCCCC2)c2c(N)n(Cc3ccccc3)c(=O)[nH]c2=O)cc1 | x | x | x | n | x | x | x | x | x
O=C(O)c1cccc(NC(=S)N/N=C/c2cccc(O)c2)c1 | n | n | 32.2 | n | n | n | 27.9 | n | 16.5
c1ccc(Cn2c3ccccc3c3nnc(SCCN4CCCCC4)nc32)cc1 | n | n | 27 | n | n | n | n | n | 42
CCOc1ccc(C(=O)Nc2ccc(N3CCN(C)CC3)cc2)cc1Br | n | n | 24 | n | n | n | n | n | 43
Cc1cc(C)c(C#N)c(Sc2ccc(N)cc2)n1 | n | n | n | n | n | x | x | x | x
O=[N+]([O-])c1ccc(S(=O)(=O)N2CCN(c3ccc(N4CCOCC4)nn3)CC2)cc1 | x | x | x | n | x | x | x | x | x
